Compound activity: PubChem, Broad Institute
Wnt act = Wnt/beta-catenin pathway activators, primary screen, cell-based, plate reader, single point | Wnt/beta-catenin reporter cell assay, activator | activation, % at 9.35 µM | actives 1.2% (n = 300,000); in the data active means activation above about 30%, passing the limit was not always enough; inconclusive means no clear call, values can overlap the other calls
Vif imaging = HIV Vif self-association inhibitors, primary screen, imaging, HEK293T, single point; HEK293T cells, Vif self-association by quenched fluorescence, 24 h; inhibition, % at 7.49 µM; actives 0.35% (n = 340,000); AID 602346, 2012; in the data active means inhibition above about 50%, passing the limit was not always enough; inconclusive means no clear call, values can overlap the other calls; inactive means below about 31%
MITF TRPM1 HTS = activators of MITF-driven TRPM1 promoter reporter, primary screen, cell-based, SK-MEL-5, luciferase, single point | actives 0.75% (n = 300,000) | activation, % at 12.5 µM | AID 588334, 2011 | SK-MEL-5 TRPM1-promoter luciferase, 24 h; % of positive control, neutral wells = 0;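 active means mean activation of at least 80% with every replicate also reaching 80%; inconclusive means mean reaches 80% but some replicate falls short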
Xi reactivation = activators of inactive X chromosome reactivation, primary screen, imaging, XiGFP fibroblasts, GFP high-content imaging, set 2 | activation, % at 7.58 µM | actives 0.055% (n = 360,000) | XiGFP mouse fibroblasts, % GFP-positive cells imaging, 3 d; cells co-treated with 5-aza-dC sensitizer; scaled so ellipticine positive control = 100%;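 active means mean normalized replicate activation at least 10% and every replicate at or above 10%; inconclusive means only one of the two criteria met; inactive means mean below 10% and not all replicates reach 10%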
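Schedule: 3 d treatment, 15 min room-temperature fixation; system: 68-5-11 XiGFP fibroblast line; buffer or medium: DMEM plus 5-aza-dC sensitizer; control set: ellipticine 6 µM positive control; compound: one concentration, pinned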
esBAF inh = Bmi1 luciferase reporter increase in mESCs, primary screen, esBAF inhibitor project, mouse ES cells, Bmi1 luciferase knock-in, single point; actives 2% (n = 350,000); 24 h; 100% = twice the neutral-well signal; reporter increase, % at 12.5 µM; AID 602393, 2012; in the data active means activation above about 40%; inconclusive means no clear call, values can overlap the other calls;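 further: a rise in the Bmi1 reporter signal indicates esBAF inhibition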
A number is an active result; 0 = inactive; ? = inconclusive; - = not tested or not shown. Rows were chosen to be rich in hits. Some 2.6% of all compounds tested hit in one or more screens of this group.

SMILES	Wnt act	Vif imaging	MITF TRPM1 HTS	Xi reactivation	esBAF inh
O=C(C1CCCC1)N1CC2(C1)[C@@H](c1ccccc1)[C@@H](CO)N2Cc1cncnc1	-	-	-	0	-
C[C@H]1CN([C@@H](C)CO)C(=O)c2ccccc2-c2ccccc2CO[C@H]1CN(C)S(=O)(=O)c1ccc(Cl)cc1	-	-	-	0	0
O=c1/c(=C\c2ccc(F)cc2)sc2n1CCCN=2	53	?	0	0	-
COc1ccc2c3c([nH]c2c1)[C@H](CO)N(Cc1cccc(Cl)c1)CC31CCN(C)CC1	-	-	-	0	-
C[C@@H]1CN([C@H](C)CO)S(=O)(=O)c2ccc(C#CC3CCCC3)cc2O[C@H]1CN(C)C(=O)c1cccc(F)c1	-	-	-	0	-
O=C(OCCOc1ccccc1)c1n[nH]c2ccccc12	38	0	106	-	?
N#Cc1ccccc1OCC(=O)N1N=C(c2cccs2)CC1c1ccco1 (configuration not stated)	0	0	0	0	70.0
CO[C@H]1CN(C)C(=O)c2ccc(NC(=O)c3cnccn3)cc2OC[C@@H](C)N(CC2CC2)C[C@H]1C	-	-	-	0	-
CCOC(=O)c1sc(=NC(=O)c2cccs2)n(C)c1C	39	0	0	0	0
N#Cc1ccccc1NC(=O)c1ccc(-c2ccccc2Cl)o1	0	0	?	-	50
O=c1c2c3c(sc2nc2n1CCC2)CCCCC3	0	0	0	0	-
O=C1COc2ccc(OCc3ccc(F)cc3)cc21	-	0	90	-	0
CN(C)c1ccc(NC(=O)Nc2cccc(Cl)c2)cc1	-	0	0	-	54
Cc1ccc(C2CC(c3cccs3)=NN2C(=O)CCl)cc1 (configuration not stated)	0	0	0	0	62
Cc1nc(NCCc2ccccc2)sc1C(=O)N(C)C	0	0	0	0	41.5
Cc1ccccc1-c1nc2ccccc2o1	0	0	0	-	0
C[C@H]1CN([C@@H](C)CO)C(=O)CCCn2cc(nn2)CO[C@@H]1CN(C)Cc1ccc(C(F)(F)F)cc1	-	-	-	0	0
O=C(NC1CCCC1)c1cc2ccccc2o1	0	0	0	0	-
COc1ccc(NC(=O)N(C)C[C@H]2OCCCC[C@H](C)Oc3ccc(NC(=O)c4ccncc4)cc3C(=O)N([C@@H](C)CO)C[C@@H]2C)cc1	-	-	-	0	0
COc1ccc(C(CC(=O)Nc2nccs2)n2cccc2)cc1 (configuration not stated)	-	0	0	-	61
CCCNC(=O)N(C)C[C@H]1Oc2ncc(-c3ccncc3)cc2C(=O)N([C@@H](C)CO)C[C@H]1C	-	-	-	0	0
Cc1ccc(C2NC(=S)N3C(c4ccc(C)cc4)NC(=S)N23)cc1 (configuration not stated)	0	0	-	0	61
CC1CC(=O)Nc2ccccc2N1C(=O)Nc1ccc(F)cc1 (configuration not stated)	39	0	-	0	-
CC1=NN(C(N)=S)C(=O)C1N=Nc1cccc(C)c1 (configuration not stated)	0	0	0	0	67
CCC(=O)Nc1ccc2oc(-c3cccnc3)nc2c1	0	0	?	0	-
SMILES	Wnt act	Vif imaging	MITF TRPM1 HTS	Xi reactivation	esBAF inh
CCc1cc2c(=O)c(-c3nc(C)cs3)coc2cc1O	38.9	0	0	0	47.8
O=C(/C=C/c1cccc(F)c1)c1ccc(N2CCOCC2)cc1	0	0	0	0	0
Cc1noc(C)c1S(=O)(=O)Nc1ccc2c(c1)C(=O)N([C@H](C)CO)C[C@@H](C)[C@@H](CN(C)S(C)(=O)=O)OCCCC[C@H](C)O2	-	-	-	0	0
Cc1ccc(S(=O)(=O)N(C)C[C@@H]2OCCCC[C@@H](C)Oc3ccc(NS(=O)(=O)c4cccs4)cc3C(=O)N([C@@H](C)CO)C[C@@H]2C)cc1	-	-	-	0	0
CCC(C)NCC(=O)Nc1ccc(-c2nc3cc(NC(=O)CNC(C)CC)ccc3o2)cc1 (configuration not stated)	0	0	-	-	0
Brc1ccc(-c2nc(-c3ccccc3)no2)o1	50	0	0	-	0
Cc1sc(NC(=O)c2sc3nc4c(C)cccc4cc3c2N)c(C#N)c1C	-	53.2	-	-	0
CN(C)c1ccc(C(=S)N2CCN(c3ccccc3)CC2)cc1	0	0	0	-	-
CC(C)CC#Cc1ccc([C@H]2[C@H](CO)N3C(=O)CN(S(C)(=O)=O)C[C@@H]23)cc1	-	-	-	0	-
COc1ccc(S(=O)(=O)N(CCc2ccccc2)CC(=O)N/N=C/c2ccc3c(c2)OCO3)cc1	0	0	0	0	-
Cc1c(-c2ccc(Cl)cc2)oc(=O)c2c(N)n(-c3ccccc3)nc12	0	0	0	-	0
O=C(Nc1ccc(Br)cc1)N1CCc2ccccc2C1	0	0	0	0	-
C[C@H](CO)N1C[C@H](C)[C@@H](CN(C)C)OCc2cn(nn2)CCCC1=O	-	-	-	0	0
Cc1c(NC(=O)C(C)OC(=O)c2cc(Cl)nc(Cl)c2)c(=O)n(-c2ccccc2)n1C (configuration not stated)	0	0	0	0	-
Cc1cc(C)c2c(n1)sc1c(=O)n(CC(=O)c3ccccc3)cnc12	?	0	-	0	47
CC(C)=CCc1c(O)cc2c(=O)c3ccc(O)cc3oc2c1O	0	0	-	-	59.3
COCCNC(=O)C[C@H]1C[C@@H]2c3cc(NS(=O)(=O)c4ccc(F)cc4)ccc3O[C@@H]2[C@H](CO)O1	-	-	-	0	0
CSc1ccccc1NC(=O)COc1ccc(Cl)cc1Cl	-	0	0	0	47.4
CSc1nsc(SCC(=O)Nc2ccc(OC(C)=O)cc2)n1	41	0	89	0	-
COc1ccc(NC(=O)N2CCc3ccccc3C2)c(OC)c1	0	0	0	0	54
c1ccc(Nc2ccccn2)cc1	0	0	-	-	0
CCCC(=O)Nc1ccc2c(c1)C(=O)N(C)C[C@H](OC)[C@@H](C)CN(C(=O)CC)[C@H](C)CO2	-	-	-	0	0
Clc1ccc(-n2nnc(-c3nccs3)n2)cc1Cl	?	0	0	0	0
CCC1Oc2ccccc2C(=O)N(CC(=O)c2ccc3c(c2)OCCO3)C1=O (configuration not stated)	0	0	0	0	69
CC(=O)Nc1ccccc1NC(=O)C/C(C)=N/NC(=O)c1ccccn1	-	0	0	0	-
Fc1ccc(OCc2nc3ccccc3s2)cc1	59	0	0	0	-
C[n+]1c(-c2ccccc2)sc([S-])c1-c1ccccc1	44	0	-	0	-
CN(C)C(=O)C[C@H]1CC[C@H]2[C@@H](COC[C@H](O)CN2CC2CCCCC2)O1	-	-	-	0	0
CN(C)C(=O)COc1ncnc2sc(-c3ccccc3)cc12	0	0	0	0	0
